Where two headings read alike, the source gives them in different places. One block for each compound: values may come before it. Peptide text beside a SMILES is read from it. * marks the point of attachment. Cbz = O=C(OCc1ccccc1)*; CH2F = FC*
Experiments:
[1] = molecular target: T1, caspase-3 (Homo sapiens, UniProt P42574); experiment: Fluozin-3 competition zinc affinity; type: binding; conditions: competition with Fluozin-3
T1 sequence (P42574 29-175 limits assumed): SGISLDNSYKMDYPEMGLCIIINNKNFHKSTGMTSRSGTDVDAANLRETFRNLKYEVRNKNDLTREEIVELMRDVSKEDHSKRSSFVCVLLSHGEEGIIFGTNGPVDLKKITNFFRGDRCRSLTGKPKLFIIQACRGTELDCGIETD
T1 sequence (P42574 176-277 limits assumed): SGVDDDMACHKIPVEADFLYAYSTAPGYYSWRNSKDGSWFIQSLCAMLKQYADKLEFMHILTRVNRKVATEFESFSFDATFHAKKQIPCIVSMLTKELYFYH
In short: (§1)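 Caspase titrated into reactions holding a constant amount of zinc and the fluorescent zinc indicator Fluozin-3. Each reaction was left to reach equilibrium, then Fluozin-3 fluorescence was read, with signal falling as caspase competed for zinc. Mean ± SEM from three experiments on three separate days.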

[2] = molecular target: T2, caspase-8 (Homo sapiens, UniProt Q14790); experiment: size exclusion chromatography of caspase-8 oligomeric state; conditions: SEC after incubation
T2 sequence (Q14790 217-374 limits assumed): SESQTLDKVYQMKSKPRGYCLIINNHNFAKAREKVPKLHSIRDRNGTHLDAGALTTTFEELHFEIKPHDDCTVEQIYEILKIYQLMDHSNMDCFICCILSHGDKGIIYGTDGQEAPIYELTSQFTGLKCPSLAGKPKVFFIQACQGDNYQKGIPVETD
T2 sequence (Q14790 385-479 limits assumed): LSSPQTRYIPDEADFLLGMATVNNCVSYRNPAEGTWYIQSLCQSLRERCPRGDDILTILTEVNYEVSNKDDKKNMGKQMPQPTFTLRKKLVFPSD
In short: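 Oligomeric state of caspase-8 was resolved by size-exclusion chromatography into dimer and monomer peaks. Protein was run alone, after incubation with zVAD-FMK, or after inhibitor incubation followed by increasing zinc. Peak fractions were quantified as mean ± SEM from three experiments on three separate days.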

[3] = molecular target: T1, caspase-3; conditions: cited from earlier work
[4] = molecular target: T3, caspase-6 (Homo sapiens, UniProt P55212); experiment: caspase-6 cleavage of preferred fluorogenic tetrapeptide substrate; type: biochemical
T3 sequence (P55212 24-179 limits assumed): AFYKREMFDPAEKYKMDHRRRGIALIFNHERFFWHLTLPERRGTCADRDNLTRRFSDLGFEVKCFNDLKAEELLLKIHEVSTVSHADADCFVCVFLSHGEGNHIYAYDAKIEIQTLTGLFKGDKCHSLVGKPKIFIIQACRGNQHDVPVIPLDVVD
T3 sequence (P55212 194-293 limits assumed): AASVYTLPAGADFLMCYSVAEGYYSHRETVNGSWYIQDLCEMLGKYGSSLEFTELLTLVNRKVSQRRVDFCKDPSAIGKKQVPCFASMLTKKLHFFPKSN

[5] = test system: caspase-8 C360A; experiment: differential scanning fluorimetry thermal stability; type: binding; conditions: DSF; for TM Values, C360A: zinc salts at 50 μM; for effect on Tm of caspase-8 C360A: incubation with other metals
[6] = molecular target: T1, caspase-3; experiment: zincon colorimetric zinc-binding stoichiometry; conditions: zincon absorbance at 620 nm
In short: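 Caspase-3 and -7 were tested alone or with the active site occupied by zVAD; caspase-8 wild type and C360A were also tested. Mean ± SEM from three experiments on three separate days.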

[7] = molecular target: T2, caspase-8; experiment: Fluozin-3 competition zinc affinity; type: binding; conditions: competition with Fluozin-3
In short: as §1

[8] = molecular target: T3, caspase-6; conditions: read-out: IC50 (unbuffered); cited from earlier work
[9] = molecular target: T2, caspase-8; experiment: caspase-8 cleavage of procaspase-7; type: biochemical; conditions: metal panel
[10] = molecular target: T1, caspase-3; experiment: caspase-3 cleavage of fluorogenic tetrapeptide substrate DEVD-AMC; type: biochemical
[11] = molecular target: T4, caspase-7 (Homo sapiens, UniProt P55210); experiment: caspase-7 cleavage of fluorogenic tetrapeptide substrate DEVD-AMC; type: biochemical
T4 sequence (P55210 24-198 limits assumed): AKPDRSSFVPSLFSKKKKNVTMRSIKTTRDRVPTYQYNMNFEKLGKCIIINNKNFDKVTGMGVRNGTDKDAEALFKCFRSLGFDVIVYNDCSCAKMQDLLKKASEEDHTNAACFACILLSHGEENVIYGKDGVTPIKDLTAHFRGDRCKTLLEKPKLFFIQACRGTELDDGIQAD
T4 sequence (P55210 207-303 limits assumed): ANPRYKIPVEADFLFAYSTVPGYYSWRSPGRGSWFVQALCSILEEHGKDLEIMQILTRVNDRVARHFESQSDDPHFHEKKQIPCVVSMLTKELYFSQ

[12] = molecular target: T1, caspase-3; experiment: caspase-3 cleavage of protein substrates PAK2 and PARP, metal panel; type: biochemical
[13] = molecular target: T2, caspase-8; experiment: caspase-8 cleavage of fluorogenic tetrapeptide substrate LEHD-AMC; type: biochemical
[14] = molecular target: T3, caspase-6; experiment: Fluozin-3 competition zinc affinity; type: binding; conditions: competition with Fluozin-3
In short: as §1

[15] = read-out: KD for zinc; cited from earlier work
[16] = molecular target: T4, caspase-7; experiment: caspase-7 cleavage of protein substrate PAK2, metal panel; type: biochemical
[17] = test system: caspase-8 wild-type; experiment: differential scanning fluorimetry thermal stability; type: binding; conditions: DSF; for TM Values, Wild Type: zinc salts at 50 μM
[18] = test system: caspase-7 variant H131A/C171A; experiment: activity of caspase-7 variant in absence and presence of ZnCl2; type: biochemical; conditions: presence vs absence of ZnCl2
[19] = read-out: IC50 Values Unbuffered, total zinc, no zinc buffer, 10 nM caspase
[20] = panel of biologically relevant metals
[21] = zinc buffered (NTA), mixed model of inhibition, global fit
[22] = metal panel, peptide substrate DEVD-AMC

Compound: [Zn+2] [Zinc, zinc]
zinc affinity (KD via Cheng-Prusoff) [1]: low nanomolar affinity | caspase-8 eluting as dimer [2]: 10% | caspase-8 eluting as monomer [2]: 90% | zinc concentration at which caspase-3 is inhibited [3]: ≥ 1.7 nM | IC50 [4, 19]: 4.53 ± 1.1 µM | Ki ([4]; zinc buffered (NTA), assumed noncompetitive): 0.0026 µM | destabilization of caspase-8 C360A (Tm decrease) [5]: 5 °C | zincs bound per caspase monomer (stoichiometry) [6]: three | zinc affinity (KD via Cheng-Prusoff) [7]: low nanomolar affinity | IC50 [8]: 4.5 µM | effect on cleavage of procaspase-7 (C186A) [9]: significant impact | effect on peptide substrate cleavage [10, 20]: inhibited | IC50 [10, 19]: 0.104 ± 0.026 µM | Ki [10, 21]: 0.0069 µM | effect on peptide substrate cleavage [11, 20]: inhibited | IC50 [11, 19]: 1.58 ± 0.75 µM | Ki ([11]; zinc buffered (citrate), mixed model of inhibition, global fit): 0.0761 µM | effect on cleavage of protein substrate PARP [12]: inhibitory effect | effect on peptide substrate cleavage [13, 20]: inhibited | IC50 [13, 19]: 0.367 ± 0.038 µM | Ki [13, 21]: 0.0043 µM | zinc affinity (KD via Cheng-Prusoff) [14]: low nanomolar affinity

Compound: O=C(O)c1ccccc1NN=C(N=Nc1cc(S(=O)(=O)O)ccc1O)c1ccccc1 [Zincon]
Kd [15]: 12 µM

Compound: O=S(=O)([O-])[O-].[Zn+2] [ZnSO4]
destabilization of caspase-8 C360A (Tm decrease) [5]: 5 °C | TM Values, C360A [5]: 41.6 ± 0.6 °C | effect on cleavage of protein substrate PAK2 [16]: inhibited | destabilization of caspase-8 (Tm decrease) [17]: approximately 3 °C | TM Values, Wild Type [17]: 44.8 ± 0.3 °C | effect on cleavage of protein substrate PAK2 [12]: completely inhibited

caspase-8 eluting as dimer [2]: 63% | caspase-8 eluting as monomer [2]: 37% | inhibition of caspase activity ([10]; two-hour incubation): completely inhibited | inhibition of caspase activity ([11]; two-hour incubation): completely inhibited
Compound: CC(NC(=O)C(NC(=O)OCc1ccccc1)C(C)C)C(=O)NC(CC(=O)O)C(=O)CF (stereo not drawn) [zVAD-FMK, carbobenzoxy-Val-Ala-Asp-fluoromethylketone, reference compound] (Cbz-Val-Ala-Asp-CH2F; configuration not given here)

Compound: [Cd] [Cadmium, cadmium]
effect on cleavage of protein substrate PAK2 [16]: had an inhibitory effect | effect on cleavage of procaspase-7 (C186A) [9]: minor impact | activity remained [10, 22]: 39% | activity remained [11, 22]: 84% | effect on cleavage of protein substrate PARP [12]: inhibitory effect | activity remained ([13]; metal panel, peptide substrate LEHD-AMC): 12%

effect on Tm of caspase-8 C360A [5]: failed to significantly alter
Compound: [Ca+2] [calcium]

effect on Tm of caspase-8 C360A [5]: failed to significantly alter | effect on cleavage of procaspase-7 (C186A) [9]: minor impact | effect on cleavage of protein substrate PAK2 [12]: did not observe
Compound: [Cu] [Copper, copper]

TM Values, C360A [5]: 46.4 ± 0.2 °C | Tm increase [17]: 27 °C | TM Values, Wild Type [17]: 75.5 ± 0.3 °C
Compound: CC[C@H](C)[C@H](NC(C)=O)C(=O)N[C@@H](CCC(=O)O)C(=O)N[C@H](C(=O)N[C@H](C=O)CC(=O)O)[C@@H](C)O [Ac-IETD-CHO, acetyl-Ile-Glu-Thr-Asp-aldehyde, reference compound] (Ac-IETD-aldehyde)

Compound: [Co] [cobalt]
effect on cleavage of protein substrate PAK2 [12]: did not observe

Compound: COc1ccc(N(CC(=O)O)CC(=O)O)c(OCCOc2cc(-c3c4cc(F)c(=O)cc-4oc4cc(O)c(F)cc34)ccc2NCC(=O)O)c1 [Fluozin-3]
Kd [15]: 0.015 µM

effect on Tm of caspase-8 C360A [5]: failed to significantly alter
Compound: [Fe] [iron]

Compound: [Cl-].[Cl-].[Zn+2] [ZnCl2]
destabilization of caspase-8 C360A (Tm decrease) [5]: 5 °C | TM Values, C360A [5]: 41.5 ± 0.9 °C | effect on cleavage of protein substrate PAK2 [16]: inhibited | destabilization of caspase-8 (Tm decrease) [17]: approximately 3 °C | TM Values, Wild Type [17]: 44.5 ± 0.4 °C | effect on cleavage of protein substrate PAK2 [12]: completely inhibited | inhibition of variant activity [18]: inhibited by zinc in a similar fashion to wild-type

Source: publication PMC5959779 (ACS chemical biology, 2018)
